This note sets out measurements from ChEMBL document CHEMBL1154983, “Arylpiperazine-containing pyrrole 3-carboxamide derivatives targeting serotonin 5-HT(2A), 5-HT(2C), and the serotonin transporter as a potential antidepressant” (Bioorg Med Chem Lett, 2010).

Where only a bound is given, the exact number is not on record here.

Assay [1] deals with Mus musculus. The assay is described as follows: Antidepressant activity in mouse assessed as decrease in duration of immobility at 100 mg/kg, po during final 5 mins of the 6 mins session by forced swimming test. In kind it is functional. Further details: scale not given: the % may be the effect or the level left. The essentials:
(§1)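 Mice swam 10 min in a 25-cm glass cylinder (10 cm diameter) holding 15 cm of water at 23 1 °C. Twenty-four hours later, drug was given po 60 min before retesting. Immobility (floating upright with only small movements keeping head above water) was totalled over the last 5 min of the 6-min test.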

Assay [2] has as its system Mus musculus. The assay is described as follows: Antidepressant activity in mouse assessed as decrease in duration of immobility at 10 mg/kg, po during final 5 mins of the 6 mins session by forced swimming test. The class given is functional. Further details: scale not given: the % may be the effect or the level left. The essentials: as §1
Assay [3] has as its target T1, 5-hydroxytryptamine receptor 1A (Homo sapiens, UniProt P08908).
T1 sequence (P08908 whole entry): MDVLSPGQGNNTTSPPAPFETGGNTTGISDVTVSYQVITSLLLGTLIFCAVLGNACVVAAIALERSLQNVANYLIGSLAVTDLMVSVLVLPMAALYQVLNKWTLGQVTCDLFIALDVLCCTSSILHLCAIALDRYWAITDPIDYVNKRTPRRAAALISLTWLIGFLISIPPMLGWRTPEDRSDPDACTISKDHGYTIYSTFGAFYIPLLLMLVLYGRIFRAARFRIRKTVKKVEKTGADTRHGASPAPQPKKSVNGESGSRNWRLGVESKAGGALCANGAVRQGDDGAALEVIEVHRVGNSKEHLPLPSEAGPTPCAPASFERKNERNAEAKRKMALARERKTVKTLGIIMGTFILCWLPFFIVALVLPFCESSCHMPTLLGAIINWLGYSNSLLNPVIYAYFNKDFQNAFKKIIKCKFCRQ
The assay can be described thus: Inhibition of 5HT1A receptor.

Assay [4] deals with 5-hydroxytryptamine receptor 6 (Homo sapiens, UniProt P50406). The assay is described as follows: Inhibition of 5HT6 receptor.
Chain of 5-hydroxytryptamine receptor 6 (P50406 whole entry): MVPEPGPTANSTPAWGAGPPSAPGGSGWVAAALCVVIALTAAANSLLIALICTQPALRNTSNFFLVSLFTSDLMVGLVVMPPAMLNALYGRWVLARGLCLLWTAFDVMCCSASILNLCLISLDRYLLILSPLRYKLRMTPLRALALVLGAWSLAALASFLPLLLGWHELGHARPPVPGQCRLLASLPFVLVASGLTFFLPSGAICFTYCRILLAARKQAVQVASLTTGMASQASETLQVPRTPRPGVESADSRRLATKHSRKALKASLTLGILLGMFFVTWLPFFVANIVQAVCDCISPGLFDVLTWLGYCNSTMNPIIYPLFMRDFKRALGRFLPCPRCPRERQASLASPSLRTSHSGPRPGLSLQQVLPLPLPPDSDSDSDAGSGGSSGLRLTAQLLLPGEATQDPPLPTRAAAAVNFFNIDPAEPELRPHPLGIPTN
Assay [5] deals with 5-hydroxytryptamine receptor 7 (Homo sapiens, UniProt P34969). The assay can be described thus: Inhibition of 5HT7 receptor.
Chain of 5-hydroxytryptamine receptor 7 (P34969 whole entry): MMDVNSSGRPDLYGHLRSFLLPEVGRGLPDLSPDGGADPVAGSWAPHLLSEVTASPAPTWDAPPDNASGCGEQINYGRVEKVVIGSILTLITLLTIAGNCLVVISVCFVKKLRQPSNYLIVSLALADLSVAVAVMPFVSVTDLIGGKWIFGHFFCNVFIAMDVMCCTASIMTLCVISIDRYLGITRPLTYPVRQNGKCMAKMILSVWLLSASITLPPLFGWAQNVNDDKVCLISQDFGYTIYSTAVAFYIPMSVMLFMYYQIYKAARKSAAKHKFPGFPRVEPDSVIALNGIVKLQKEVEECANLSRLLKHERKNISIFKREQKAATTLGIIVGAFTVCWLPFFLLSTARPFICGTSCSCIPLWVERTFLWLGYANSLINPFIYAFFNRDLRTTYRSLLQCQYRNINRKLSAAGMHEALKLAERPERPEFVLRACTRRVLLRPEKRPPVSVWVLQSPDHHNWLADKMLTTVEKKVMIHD
The target of a further assay is D(2) dopamine receptor (Homo sapiens, UniProt P14416). The assay can be described thus: Inhibition of dopamine D2 receptor.
Chain of D(2) dopamine receptor (P14416 whole entry): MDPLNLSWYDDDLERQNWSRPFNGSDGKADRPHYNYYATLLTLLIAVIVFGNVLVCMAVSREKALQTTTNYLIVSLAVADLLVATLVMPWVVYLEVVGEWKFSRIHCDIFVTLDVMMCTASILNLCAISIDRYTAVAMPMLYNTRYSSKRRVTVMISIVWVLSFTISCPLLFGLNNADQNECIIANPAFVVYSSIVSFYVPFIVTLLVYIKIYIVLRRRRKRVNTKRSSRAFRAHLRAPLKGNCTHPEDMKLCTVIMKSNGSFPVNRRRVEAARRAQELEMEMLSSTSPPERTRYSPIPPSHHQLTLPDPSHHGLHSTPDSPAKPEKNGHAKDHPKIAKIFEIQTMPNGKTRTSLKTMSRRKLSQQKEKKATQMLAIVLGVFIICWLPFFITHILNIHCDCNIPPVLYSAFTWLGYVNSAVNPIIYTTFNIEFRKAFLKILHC
In another assay the target is D(3) dopamine receptor (Homo sapiens, UniProt P35462). The assay can be described thus: Inhibition of dopamine D3 receptor.
Chain of D(3) dopamine receptor (P35462 whole entry): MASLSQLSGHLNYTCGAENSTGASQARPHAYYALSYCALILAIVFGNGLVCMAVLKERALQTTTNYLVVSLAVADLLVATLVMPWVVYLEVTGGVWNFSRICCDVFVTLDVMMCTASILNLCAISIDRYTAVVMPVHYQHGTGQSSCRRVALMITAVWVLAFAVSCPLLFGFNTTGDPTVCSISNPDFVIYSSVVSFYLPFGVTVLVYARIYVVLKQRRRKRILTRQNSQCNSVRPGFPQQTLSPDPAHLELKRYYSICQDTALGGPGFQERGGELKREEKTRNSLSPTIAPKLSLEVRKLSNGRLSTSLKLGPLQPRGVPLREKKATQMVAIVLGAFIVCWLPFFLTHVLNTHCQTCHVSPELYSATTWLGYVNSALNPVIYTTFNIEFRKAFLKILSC
In a further assay the target is T2, D(4) dopamine receptor (Homo sapiens, UniProt P21917).
T2 sequence (P21917 whole entry): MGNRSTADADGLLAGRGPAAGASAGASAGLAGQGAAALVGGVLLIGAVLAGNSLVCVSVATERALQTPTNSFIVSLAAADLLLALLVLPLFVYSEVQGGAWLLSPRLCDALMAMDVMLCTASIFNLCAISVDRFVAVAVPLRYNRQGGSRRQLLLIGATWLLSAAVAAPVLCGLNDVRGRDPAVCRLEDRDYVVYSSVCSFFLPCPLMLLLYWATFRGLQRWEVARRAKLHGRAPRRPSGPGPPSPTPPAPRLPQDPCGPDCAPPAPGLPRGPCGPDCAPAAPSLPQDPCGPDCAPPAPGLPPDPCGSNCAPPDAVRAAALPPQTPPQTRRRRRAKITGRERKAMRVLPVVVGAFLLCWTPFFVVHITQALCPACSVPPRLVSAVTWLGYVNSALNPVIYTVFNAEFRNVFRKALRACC
The assay can be described thus: Inhibition of dopamine D4 receptor.

The next assay concerns the target T3, Cytochrome P450 1A2 (Homo sapiens, UniProt P05177).
T3 sequence (P05177 whole entry): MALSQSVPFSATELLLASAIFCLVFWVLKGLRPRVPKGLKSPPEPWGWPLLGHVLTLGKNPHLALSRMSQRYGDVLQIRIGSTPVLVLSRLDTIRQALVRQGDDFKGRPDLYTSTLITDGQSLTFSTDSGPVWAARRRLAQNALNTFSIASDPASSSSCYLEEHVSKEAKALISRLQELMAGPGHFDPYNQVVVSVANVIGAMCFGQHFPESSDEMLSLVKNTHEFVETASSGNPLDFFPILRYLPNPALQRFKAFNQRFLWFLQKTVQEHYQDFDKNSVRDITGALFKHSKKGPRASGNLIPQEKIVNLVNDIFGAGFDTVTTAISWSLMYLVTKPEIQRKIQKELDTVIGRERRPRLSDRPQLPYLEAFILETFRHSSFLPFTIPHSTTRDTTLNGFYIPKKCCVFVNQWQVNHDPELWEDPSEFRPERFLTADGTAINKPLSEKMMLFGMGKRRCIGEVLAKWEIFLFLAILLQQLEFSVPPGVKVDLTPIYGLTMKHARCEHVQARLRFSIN
The assay can be described thus: Inhibition of CYP1A2. The class given is ADME.

A further assay concerns the target Cytochrome P450 2D6 (Homo sapiens, UniProt P10635). The assay can be described thus: Inhibition of CYP2D6. The class given is ADME.
The target of another assay is Cytochrome P450 3A4 (Homo sapiens, UniProt P08684). The assay can be described thus: Inhibition of CYP3A4. In kind it is ADME.
Chain of Cytochrome P450 3A4 (P08684 whole entry): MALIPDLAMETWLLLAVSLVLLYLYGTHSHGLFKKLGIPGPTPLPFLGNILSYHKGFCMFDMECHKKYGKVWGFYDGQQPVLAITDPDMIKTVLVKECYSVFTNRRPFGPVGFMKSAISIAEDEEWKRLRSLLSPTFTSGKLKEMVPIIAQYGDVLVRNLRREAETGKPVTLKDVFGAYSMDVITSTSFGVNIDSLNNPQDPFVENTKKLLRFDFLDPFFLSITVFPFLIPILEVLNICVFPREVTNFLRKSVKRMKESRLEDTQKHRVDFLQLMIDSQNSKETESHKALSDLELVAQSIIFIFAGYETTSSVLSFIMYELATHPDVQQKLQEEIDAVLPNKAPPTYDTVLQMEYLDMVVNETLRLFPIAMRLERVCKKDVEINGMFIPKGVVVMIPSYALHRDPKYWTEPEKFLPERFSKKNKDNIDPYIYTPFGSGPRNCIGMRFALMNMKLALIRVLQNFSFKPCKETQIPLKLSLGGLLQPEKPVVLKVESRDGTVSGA
The target of the next assay is Cytochrome P450 2C9 (Homo sapiens, UniProt P11712). The assay can be described thus: Inhibition of CYP2C9. The class given is ADME.
Chain of Cytochrome P450 2C9 (P11712 whole entry): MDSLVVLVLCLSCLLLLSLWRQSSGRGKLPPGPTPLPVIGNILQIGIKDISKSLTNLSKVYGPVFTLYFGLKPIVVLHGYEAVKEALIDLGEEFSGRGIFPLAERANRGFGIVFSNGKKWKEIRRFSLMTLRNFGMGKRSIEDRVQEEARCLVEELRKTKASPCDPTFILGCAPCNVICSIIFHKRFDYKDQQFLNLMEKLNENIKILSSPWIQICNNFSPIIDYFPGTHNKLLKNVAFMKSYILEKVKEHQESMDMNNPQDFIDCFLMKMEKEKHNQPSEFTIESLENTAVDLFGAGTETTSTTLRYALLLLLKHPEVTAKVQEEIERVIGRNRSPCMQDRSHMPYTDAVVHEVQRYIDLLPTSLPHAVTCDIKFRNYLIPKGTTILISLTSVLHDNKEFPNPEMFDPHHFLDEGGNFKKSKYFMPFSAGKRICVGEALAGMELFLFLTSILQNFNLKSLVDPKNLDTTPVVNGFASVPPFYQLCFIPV

Chain of Cytochrome P450 2D6 (P10635 whole entry): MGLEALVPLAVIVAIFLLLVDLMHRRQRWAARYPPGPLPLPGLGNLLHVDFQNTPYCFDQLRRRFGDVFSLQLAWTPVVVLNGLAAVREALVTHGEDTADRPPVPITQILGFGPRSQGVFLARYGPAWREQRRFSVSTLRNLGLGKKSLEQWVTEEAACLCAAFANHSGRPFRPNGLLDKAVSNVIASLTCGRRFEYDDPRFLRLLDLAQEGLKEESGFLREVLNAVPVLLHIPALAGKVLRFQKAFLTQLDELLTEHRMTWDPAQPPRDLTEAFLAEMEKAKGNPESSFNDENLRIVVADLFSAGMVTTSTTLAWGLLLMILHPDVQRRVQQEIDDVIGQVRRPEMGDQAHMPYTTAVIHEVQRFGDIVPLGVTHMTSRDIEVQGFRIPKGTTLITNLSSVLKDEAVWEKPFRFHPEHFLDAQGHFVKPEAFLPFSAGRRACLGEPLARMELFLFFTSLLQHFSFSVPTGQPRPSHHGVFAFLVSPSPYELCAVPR

What is called IC50 is the concentration that inhibits the measured activity by half. `Cc1c(C(=O)NCCCN2CCN(c3cccc(Cl)c3Cl)CC2)cc(-c2ccccc2)n1C`: the results for the Activity in the assay with Mus musculus [1] and in the assay with Mus musculus [2] were below 25% and 80%, respectively. Also, the IC50 in assay [3] was found to be 54 nM; in assay [4] it was 713 nM; in assay [5] it was 333 nM; at D(2) dopamine receptor, 2540 nM; against D(3) dopamine receptor, 915 nM; at D(4) dopamine receptor, 984 nM. In addition, the half-inhibitory concentration (IC50) at Cytochrome P450 1A2 is above 20 µM; on Cytochrome P450 2D6, above 20 µM; against Cytochrome P450 3A4, above 20 µM; at Cytochrome P450 2C9, 9.7 µM.
